Laboratory results: ChEMBL document CHEMBL1127606, “HIV-1 reverse transcriptase inhibitor design using artificial neural networks” (1994)
Values belong to the compound of their own block, whether it stands above or below them. The source made the active and inactive calls. The rule behind the calls is not given here.

Columns and labels:
[1] = target: Human immunodeficiency virus type 1 reverse transcriptase (Human immunodeficiency virus 1) (UniProt Q72547); experiment: Inhibition of HIV-1 reverse transcriptase; - = inactive
MT4 [2] = experiment: Antigen p24 content in culture fluid at 10e-4 concentration of compound was tested on MT-4 cells infected by […]; assay type: functional, Homo sapiens
Outline: (§1)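 p24 assay: MT-4 cultures were infected with HIV-1 from chronically infected H9/IIIB cultures (0.05–0.1 log10 EPCD50 per cell) and held 7 days with compound at 10^-4 or 10^-5 M. Virus production was measured as p24 antigen in culture fluid by immunoenzymatic assay, in ng/mL.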

MT4 [3] = experiment: Antigen p24 content in culture fluid at 10e-5 concentration of compound was tested on MT-4 cells infected by […]; assay type: functional, Homo sapiens; outline: as §1
MT4 [4] = experiment: Content of viable cells at 10e-4 concentration of compound was tested on MT-4 cells infected by […]; assay type: functional, Homo sapiens
Outline: (§2)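 Anti-HIV viable-cell assay: MT-4 lymphocytes infected with cell-free fluid from chronically HIV-1-infected H9/IIIB cultures at 0.05–0.1 log10 EPCD50 per cell. They were cultured 7 days with compound at 10^-4 or 10^-5 M. Viable cells were counted by 0.25% trypan blue exclusion and reported as % viable cells.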

MT4 [5] = experiment: Content of viable cells at 10e-5 concentration of compound was tested on MT-4 cells infected by […]; assay type: functional, Homo sapiens; outline: as §2
MT4 [6] = experiment: Number of infected cells at 10e-4 concentration of compound was tested on MT-4 cells infected by […]; assay type: functional, Homo sapiens
Outline: (§3)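 Infected-cell count: HIV-1 (H9/IIIB-derived fluid, 0.05–0.1 log10 EPCD50 per cell) was used to infect MT-4 lymphocytes, which were then grown 7 days with compound at 10^-4 or 10^-5 M. Cells expressing viral antigens on their surface membranes were scored by indirect immunofluorescence with anti-HIV-1 antibodies, as % of cells.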

MT4 [7] = experiment: RT activity in culture fluid at 10e-4 concentration of compound was tested on MT-4 cells infected by […]; assay type: cell-based
Outline: (§4)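 RT assay: infected MT-4 cells (H9/IIIB-derived HIV-1, 0.05–0.1 log10 EPCD50 per cell) were cultured 7 days with compound at 10^-4 or 10^-5 M. Reverse transcriptase activity in the culture fluid was measured and expressed as % of untreated infected control.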

MT4 [8] = experiment: RT activity in culture fluid at 10e-5 concentration of compound was tested on MT-4 cells infected by […]; assay type: cell-based; outline: as §4
MT4 [9] = experiment: Number of infected cells at 10e-5 concentration of compound was tested on MT-4 cells infected by […]; assay type: functional, Homo sapiens; outline: as §3
MT4 [10] = experiment: Cytotoxic concentration for 50% death of uninfected MT-4 cell culture
MT4 [11] = experiment: Cytotoxic concentration for 50% death of MT-4 cell culture infected by HIV-1/ IIIB; assay type: functional, Homo sapiens

Compound: COC(=O)C(NP(=O)(OCC1OC(n2cc(C)c(=O)[nH]c2=O)CC1F)OCC(Cl)(Cl)Cl)C(C)C (stereo unspecified)
Activity [1]: inactive

Compound: COC(=O)C(C)NP(=O)(OCC1OC(n2cc(C)c(=O)[nH]c2=O)CC1F)OCC(Cl)(Cl)Cl (stereo unspecified)
Activity [1]: inactive

Compound: COC1=NC(CC(C)=O)N=C(OC)C1(CC(O)CO)[N+](=O)[O-] (stereo unspecified)
Antigen p24 content (MT4 [2]): 1.92 ng/mL
Antigen p24 content (MT4 [3]): 1.87 ng/mL
Viable cells (MT4 [4]): 37.3%
Viable cells (MT4 [5]): 52.1%
No. of infected cells (MT4 [6]): 19.7%
RT activity (MT4 [7]): 84.3%
RT activity (MT4 [8]): 82.5%
No. of infected cells (MT4 [9]): 12.6%
CTC50 (MT4 [10]): 0.058 M

Compound: CC(=O)N[C@@H]1C=C[C@@H](n2cc(C)c(=O)[nH]c2=O)OC1
Activity [1]: inactive

Compound: Cc1cn(C2C=C[C@@H](O)[C@@H](CO)O2)c(=O)[nH]c1=O (single isomer, unassigned)
Activity [1]: inactive

Compound: Cc1cn([C@@H]2C=C[C@@H](N=[N+]=[N-])[C@@H](CO)O2)c(=O)[nH]c1=O
Activity [1]: inactive

Compound: Cc1cn([C@@H]2O[C@H](CO)C=C2F)c(=O)[nH]c1=O
Activity [1]: inactive

Compound: COc1nc(CC(C)=O)nc(OC)c1CC(O)CO (stereo unspecified)
CTC50 (MT4 [11]): 78 µM

Compound: COC1=NC(OC)=C([N+](=O)[O-])C(CC(C)=O)N1CC(O)CO (stereo unspecified)
Antigen p24 content (MT4 [2]): 0.87 ng/mL
Antigen p24 content (MT4 [3]): 0.77 ng/mL
Viable cells (MT4 [4]): 85.1%
Viable cells (MT4 [5]): 83.2%
No. of infected cells (MT4 [6]): 3.6%
RT activity (MT4 [7]): 20.9%
RT activity (MT4 [8]): 18.7%
No. of infected cells (MT4 [9]): 2.8%
CTC50 (MT4 [10]): 0.0466 M

Compound: O=c1ccn(C2OC(CO)C=C2F)c(=O)[nH]1 (stereo unspecified)
Activity [1]: inactive

Compound: CC(=O)N[C@@H]1C=C[C@@H](n2cc(C)c(=O)[nH]c2=O)O[C@@H]1CO
Activity [1]: inactive

Compound: CC(=O)N[C@@H]1C=C[C@H](n2cc(C)c(=O)[nH]c2=O)O[C@@H]1CO
Activity [1]: inactive

Compound: Cc1cn([C@H]2C[C@H](N=[N+]=[N-])[C@@H](CO)O2)c(=O)[nH]c1=O [ZIDOVUDINE]
Antigen p24 content (MT4 [2]): 0.82 ng/mL
Antigen p24 content (MT4 [3]): 0.68 ng/mL
Viable cells (MT4 [4]): 78.6%
Viable cells (MT4 [5]): 69.7%
No. of infected cells (MT4 [6]): 2.9%
RT activity (MT4 [7]): 19.2%
RT activity (MT4 [8]): 17%
No. of infected cells (MT4 [9]): 2.1%
CTC50 (MT4 [10]): 0.0053 M

Compound: Cc1cn([C@@H]2O[C@H](CO)C[C@H]2F)c(=O)[nH]c1=O
Activity [1]: inactive

Compound: O=c1ccn(C2OC(CO)CC2F)c(=O)[nH]1 (stereo unspecified)
Activity [1]: inactive

The remaining lines, values ahead:

Activity [1]: inactive
Compound: Cc1cn(C2C=C[C@@H](N=[N+]=[N-])CO2)c(=O)[nH]c1=O (single isomer, unassigned)

Activity [1]: inactive
Compound: Cc1cn([C@@H]2O[C@H](CO)[C@@H](N=[N+]=[N-])[C@H]2F)c(=O)[nH]c1=O

Activity [1]: inactive
Compound: COC(=O)C(Cc1ccccc1)NP(=O)(NC(Cc1ccccc1)C(=O)OC)OCC1OC(n2cc(C)c(=O)[nH]c2=O)CC1F (stereo unspecified)

Activity [1]: inactive
Compound: Nc1nc(=O)n(C2OC(CO)CC2F)cc1F (stereo unspecified)

Activity [1]: inactive
Compound: CC(=O)O[C@H]1C=C[C@H](n2cc(C)c(=O)[nH]c2=O)O[C@@H]1CO

Activity [1]: inactive
Compound: Cc1cn([C@H]2C=C[C@@H](N=[N+]=[N-])[C@@H](CO)O2)c(=O)[nH]c1=O

Activity [1]: inactive
Compound: CC(=O)O[C@H]1C=C[C@@H](n2cc(C)c(=O)[nH]c2=O)OC1

Activity [1]: inactive
Compound: Cc1cn([C@@H]2C=CC(O)CO2)c(=O)[nH]c1=O (single isomer, unassigned)

Activity [1]: inactive
Compound: CC(=O)OC[C@H]1O[C@H](n2cc(C)c(=O)[nH]c2=O)C=C[C@@H]1OC(C)=O

Activity [1]: inactive
Compound: O=c1ccn(C2OC(CO)C(F)C2F)c(=O)[nH]1 (stereo unspecified)

Activity [1]: inactive
Compound: Cc1cn(C2C=C[C@H](O)[C@@H](CO)O2)c(=O)[nH]c1=O (single isomer, unassigned)

Activity [1]: inactive
Compound: CCc1cc(CCN2C(=O)c3ccccc3C2=O)c(O)nc1C
